≈ marks a conversion by molar mass, not a printed value. One block for each molecule: values may come before it.
T1: DHBDAXX (residues 55-144 hDAXX) (Homo sapiens, UniProt Q9UER7)
T1 sequence (Q9UER7 55-144): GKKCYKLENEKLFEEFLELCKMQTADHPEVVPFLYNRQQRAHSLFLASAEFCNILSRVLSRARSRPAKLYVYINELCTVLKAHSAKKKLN

B1: DAXX Interacting Domain of ATRX (DID_(ATRX), residues 1190-1325 hATRX) (domain or fragment, human, UniProt P46100 1190-1325, looked up)
chain: RTSTKRKQADITSSSSSDIEDDDQNSIGEGSSDEQKIKPVTENLVLSSHTGFCQSSGDEALSKSVPVTVDDDDDDNDPENRIAKKMLLEEIKANLSSDEDGSSDDEPEEGKKRTGKQNEENPGDEEAKNQVNSESD
B2: DIDATRX: DAXX Interacting Domain of ATRX, residues 1190–1325 hATRX, recombinant (protein)
chain: B1 chain
modifications: left off: His6, N-terminal, state not stated
B3: DAXX Helical Bundle domain (DHB_(DAXX), residues 55-144 hDAXX) (domain or fragment, human, UniProt Q9UER7 55-144, looked up)
chain: T1 sequence (Q9UER7 55-144)

How the values were obtained:
[1] = tested on: HCT116 cells; assay: Lactate dehydrogenase; type: cell-based; settings: chloroalkane versions, 2% serum, 4 and 24 h
Summary of the method: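 HCT116 cells were seeded at 5000 per well in DMEM/10% FCS for 24 h, then switched to medium with 2% FCS. They were given titrated peptide (up to 50 μM; 1% v/v DMSO final) for 4 or 24 h, with 1% DMSO-only controls. Released LDH was measured by colorimetric kit and normalised to 0.1% Triton X-100 lysis. Mean of three independent measurements ± 1 SD.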

[2] = Solubility limit of stitched peptides; type: physicochemical; settings: peptides synthesized with an N-terminal FAM moiety; method not described
[3] = target: T1, DHBDAXX (residues 55-144 hDAXX); assay: Fluorescence polarisation saturation binding of FAM-labelled peptide to DHBDAXX; settings: fluorescence anisotropy Kd
[4] = target: B3; assay: ITC
[5] = target: T1, DHBDAXX (residues 55-144 hDAXX); assay: Isothermal titration calorimetry; type: binding; settings: ITC, 25 °C, ATRX fragments (Table 1), no unit in table
[6] = target: T1, DHBDAXX (residues 55-144 hDAXX); settings: read-out: Kd (competitive binding affinity); competitive displacement of FAM-SPEP7 from DHBDAXX
[7] = target: B1; assay: fluorescence polarisation
[8] = target: B1; assay: ITC

Molecule: CC[C@H](C)[C@@H]1NC(=O)[C@H](CCC(=O)O)NC(=O)[C@H](C)NC(=O)[C@H](CC(C)C)NC(=O)[C@H](CC(C)C)NC(=O)C2(CCCC=CCCCCCC[C@@](C)(C(=O)N[C@@H](CC(N)=O)C(=O)N[C@@H](CC(C)C)C(=O)N[C@@H](CO)C(N)=O)NC(=O)[C@H](CCCCN)NC1=O)CCCC=CCCC[C@](C)(NC(=O)[C@H](CCCNC(=N)N)NC(=O)[C@H](CC(N)=O)NC(=O)[C@H](CCC(=O)O)NC(=O)[C@@H]1CCCN1C(=O)[C@H](CC(=O)O)NC(=O)[C@H](CC(N)=O)NC(=O)[C@@H](N)CC(=O)O)C(=O)N[C@@H](C)C(=O)N[C@@H](CCCCN)C(=O)N[C@@H](CCCCN)C(=O)N2 (some centres unmarked) [STPEP2]
cellular toxicity (LDH release) [1]: no significant cellular toxicity
solubility limit [2]: 11 µM (≈ 28.9 µg/mL)

Molecule: CC[C@H](C)[C@@H]1NC(=O)[C@H](CCC(=O)O)NC(=O)[C@H](C)NC(=O)[C@H](CC(C)C)NC(=O)[C@H](CC(C)C)NC(=O)[C@H](C)NC(=O)C2(CCCC=CCCCCCC[C@@](C)(C(=O)N[C@@H](C)C(=O)N[C@@H](CC(N)=O)C(=O)N[C@@H](CC(C)C)C(=O)N[C@@H](CO)C(N)=O)NC1=O)CCCC=CCCC[C@](C)(NC(=O)[C@H](CC(N)=O)NC(=O)[C@H](CCC(=O)O)NC(=O)[C@@H]1CCCN1C(=O)[C@@H](N)CC(N)=O)C(=O)N[C@@H]([C@@H](C)CC)C(=O)N[C@@H](C)C(=O)N[C@@H](CCCCN)C(=O)N2 (some centres unmarked) [STPEP7]
fold decrease in binding compared to FAM-SPEP7 [3]: ~7 fold
cellular toxicity (LDH release) [1]: no significant cellular toxicity
solubility limit [2]: 49 µM (≈ 110 µg/mL)

dH [4]: -12.2 kcal/mol
Molecule: PVTVDDDDDDNDPENRIAKKMLLEEIKANLSSDED (peptide, UniProt P46100 1255-1289, looked up) [ATRX (1255–1289) peptide]

dH [4]: -13.4 kcal/mol
Molecule: DDNDPENRIAKKMLLEEIKANLSSDEDG (peptide, UniProt P46100 1263-1290, looked up) [ATRX (1263–1290) peptide]

dH [4]: -13.3 kcal/mol
Molecule: DNDPENRIAKKMLLEEIKANLS (peptide, UniProt P46100 1264-1285, looked up) [PEP_(ATRX), peptide fragment of ATRX (1264–1285)]

dH [4]: -9.3 kcal/mol
Molecule: PENRIAKKMLLEEIKANL (peptide, UniProt P46100 1267-1284, looked up) [ATRX (1267–1284) peptide]

dH [4]: -11.9 kcal/mol
Molecule: PENRIAKKMLLEEIKANLSSDEDG (peptide, UniProt P46100 1267-1290, looked up) [ATRX (1267–1290) peptide]

dH [4]: -10.6 kcal/mol
Molecule: PVTVDDDDDDNDPENRIAKKMLLEEIKANL (peptide, UniProt P46100 1255-1284, looked up) [ATRX (1255–1284) peptide]

Molecule: B1
dH [4]: -11.7 kcal/mol

Molecule: B2
ΔG [5]: −9.69
−TΔS [5]: 2.06
ΔH ([5]; error in parentheses): −11.7 (0.10)
Kd [6]: 193 nM

Molecule: B3
Kd [7]: 193 nM
Kd [8]: 80 nM

dH [4]: -13.8 kcal/mol
Molecule: DDDDNDPENRIAKKMLLEEIKANLSSDEDG (peptide, UniProt P46100 1261-1290, looked up) [ATRX (1261–1290) peptide]

dH [4]: -13.3 kcal/mol
Molecule: NDPENRIAKKMLLEEIKANLSSDEDG (peptide, UniProt P46100 1265-1290, looked up) [ATRX (1265–1290) peptide]

Source: paper PMC10685803 (RSC Chemical Biology, 2023)
